Consider one compound from ChEMBL document CHEMBL4706526, “The HIV-1 maturation inhibitor, EP39, interferes with the dynamic helix-coil equilibrium of the CA-SP1 junction of Gag” (Eur J Med Chem, 2020).

pKd: −log10 of the molar value. Activity calls are given as the source filed them. No cut-off for these calls is given here.

The subject of experiment [1] is Human immunodeficiency virus 1. The experiment is described as follows: Binding affinity to HIV-1NL4-3 15N-labeled C-terminal domain CA-SP1-NC cleavage site of Gag-Pol protein harboring W184A/M185A mutant expressed in Escherichia coli assessed as change in peak intensity at CA 218 to NC 257 residues by 1H-15N SOFAST-HMQC spectroscopic analysis. Summed up: (§1)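 1H-15N SOFAST-HMQC of 300 μM 15N-labelled CA-CTD(W184A/M185A)-SP1-NC, without and with ligand. Buffer: 25 mM Na acetate pH 6.5, 25 mM NaCl, 0.1 mM ZnCl2, 0.1 mM 2-mercaptoethanol, 10% D2O. Recorded at 303 K, 600 MHz, cryoprobe. Ligand from ~60 mM DMSO-d6 stock. Control sample held protein plus the same DMSO-d6 amount.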

Experiment [2] in a line: Binding affinity to HIV-1NL4-3 15N-labeled C-terminal domain CA-SP1-NC at A232 residue cleavage site of Gag-Pol protein harboring W184A/M185A mutant expressed in Escherichia coli by 1H-15N SOFAST-HMQC spectroscopic analysis. Also noted: species or system Human immunodeficiency virus 1. In a few lines: (§2)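 300 μM 15N-labelled CA-CTD(W184A/M185A)-SP1-NC in acetate buffer (25 mM Na acetate pH 6.5, 25 mM NaCl, 0.1 mM ZnCl2, 0.1 mM 2-mercaptoethanol, 10% D2O), 303 K, 600 MHz with cryoprobe. Ligand added from ~60 mM DMSO-d6 stock; reference 1H-15N SOFAST-HMQC recorded first. Per-residue Kd from non-linear fit of chemical shift perturbation vs ligand concentration, one-site model plus linear non-specific term.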

The nature of experiment [3]: Binding affinity to HIV-1NL4-3 15N-labeled C-terminal domain CA-SP1-NC at T239 residue cleavage site of Gag-Pol protein harboring W184A/M185A mutant expressed in Escherichia coli by 1H-15N SOFAST-HMQC spectroscopic analysis. Also noted: species or system Human immunodeficiency virus 1. In a few lines: as §2
Experiment [4] can be described thus: Binding affinity to HIV-1NL4-3 15N-labeled C-terminal domain CA-SP1-NC at L231 residue cleavage site of Gag-Pol protein harboring W184A/M185A mutant expressed in Escherichia coli by 1H-15N SOFAST-HMQC spectroscopic analysis. Also noted: species or system Human immunodeficiency virus 1. In a few lines: as §2
Experiment [5] deals with Human immunodeficiency virus 1. Description: Binding affinity to HIV-1NL4-3 15N-labeled C-terminal domain CA-SP1-NC cleavage site of Gag-Pol protein harboring W184A/M185A mutant expressed in Escherichia coli assessed as change in peak intensity at CA 225 to 229/NC 248 to 251 residues by NMR analysis.
Experiment [6] concerns Human immunodeficiency virus 1. The experiment is described as follows: Binding affinity to HIV-1NL4-3 15N-labeled C-terminal domain CA-SP1-NC cleavage site of Gag-Pol protein harboring W184A/M185A mutant expressed in Escherichia coli assessed as HetNOE value at SP1 T239 residues by NMR analysis (reference value: -0.324No_unit).
Experiment [7] can be described thus: Binding affinity to HIV-1NL4-3 15N-labeled C-terminal domain CA-SP1-NC at T257 residue cleavage site of Gag-Pol protein harboring W184A/M185A mutant expressed in Escherichia coli by 1H-15N SOFAST-HMQC spectroscopic analysis. Also noted: species or system Human immunodeficiency virus 1. Summed up: as §2
The nature of experiment [8]: Binding affinity to HIV-1NL4-3 15N-labeled C-terminal domain CA-SP1-NC at S236 residue cleavage site of Gag-Pol protein harboring W184A/M185A mutant expressed in Escherichia coli by 1H-15N SOFAST-HMQC spectroscopic analysis. Also noted: species or system Human immunodeficiency virus 1. Summed up:
as §2

Experiment [9] deals with Human immunodeficiency virus 1. Description: Binding affinity to HIV-1NL4-3 15N-labeled C-terminal domain CA-SP1-NC cleavage site of Gag-Pol protein harboring W184A/M185A mutant expressed in Escherichia coli assessed as change in chemical shift perturbation at CA 218 to NC 257 residues by 1H-15N SOFAST-HMQC spectroscopic analysis. Summed up: as §1
Experiment [10] has as its system Human immunodeficiency virus 1. Description: Binding affinity to HIV-1NL4-3 15N-labeled C-terminal domain CA-SP1-NC cleavage site of Gag-Pol protein harboring W184A/M185A mutant expressed in Escherichia coli assessed as change in resonances at CA 220/225 to 229 and Nc 248 to 253/ 256 residues by 1H-15N SOFAST-HMQC spectroscopic analysis. In a few lines: as §1
Experiment [11] can be described thus: Binding affinity to HIV-1NL4-3 15N-labeled C-terminal domain CA-SP1-NC at V238 residue cleavage site of Gag-Pol protein harboring W184A/M185A mutant expressed in Escherichia coli by 1H-15N SOFAST-HMQC spectroscopic analysis. Also noted: species or system Human immunodeficiency virus 1. In a few lines:
as §2

The nature of experiment [12]: Binding affinity to HIV-1NL4-3 15N-labeled C-terminal domain CA-SP1-NC at E233 residue cleavage site of Gag-Pol protein harboring W184A/M185A mutant expressed in Escherichia coli by 1H-15N SOFAST-HMQC spectroscopic analysis. Also noted: species or system Human immunodeficiency virus 1. In a few lines:
as §2

Experiment [13] concerns Human immunodeficiency virus 1. The experiment is described as follows: Binding affinity to HIV-1NL4-3 15N-labeled C-terminal domain CA-SP1-NC cleavage site of Gag-Pol protein harboring W184A/M185A mutant expressed in Escherichia coli assessed as formation of QVT motif at SP1 232 to 239 residues by NMR analysis.
Experiment [14] can be described thus: Binding affinity to HIV-1NL4-3 15N-labeled C-terminal domain CA-SP1-NC at M235 residue cleavage site of Gag-Pol protein harboring W184A/M185A mutant expressed in Escherichia coli by 1H-15N SOFAST-HMQC spectroscopic analysis. Also noted: species or system Human immunodeficiency virus 1. In a few lines: as §2
The nature of experiment [15]: Binding affinity to HIV-1NL4-3 15N-labeled C-terminal domain CA-SP1-NC at V221 residue cleavage site of Gag-Pol protein harboring W184A/M185A mutant expressed in Escherichia coli by 1H-15N SOFAST-HMQC spectroscopic analysis. Also noted: species or system Human immunodeficiency virus 1. In a few lines:
as §2

The nature of experiment [16]: Binding affinity to HIV-1NL4-3 15N-labeled C-terminal domain CA-SP1-NC at Q237 residue cleavage site of Gag-Pol protein harboring W184A/M185A mutant expressed in Escherichia coli by 1H-15N SOFAST-HMQC spectroscopic analysis. Also noted: species or system Human immunodeficiency virus 1. In a few lines:
as §2

For orientation: pKd means −log10 of the Kd, conventionally taken in molar units. A low value points to a large Kd. Turning to `C=C(C)[C@@H]1CC[C@]2(C(=O)NCCN)CC[C@]3(C)[C@@H](CC[C@@H]4[C@@]5(C)CC[C@H](OC(=O)CC(C)(C)C(=O)O)C(C)(C)[C@@H]5CC[C@]43C)[C@@H]12`, the outcome in experiment [1], in [5], in [9], in [10] and in experiment [13] was Active. Also, the pKd in [2] is 3.16; in [3] it was 4.28; in [4] it was 3.17; in [7] it was 3.51; in experiment [8], 3.75; in [11], 3.69. The pKd in experiment [12] was 3.63; in experiment [14], 3.63; in experiment [15], 3.17; in experiment [16], 3.81. Moreover, the Activity in [6] was -0.164.
